In ChEMBL document CHEMBL5058577, “EUbOPEN Chemogenomics Library 2 (Multiplex)” (2022):

Tested on: Fibroblast
Assay: Multiplex assay against human fibroblast
Format: toxicity, cell-based
Method in brief: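 Imaging took place on a CQ1 microscope at 37°C and 5% CO2 once compound had been added to live cells stained at seeding with Hoechst33342, BioTracker Green Microtubule Cytoskeleton Dye, MitoTracker Red and Annexin V Alexa Fluor 680. CellPathfinder machine-learning gating classed cells as Hoechst high-intensity objects or normal cells, classed normal cells as having healthy, pyknosed or fragmented nuclei, and classed pyknosed cells as mitotic or apoptotic. Tubulin, mitochondrial-mass and membrane-permeability phenotypes are per cents of the healthy-nucleus cells.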

[1] = 12 h, 1 µM, compound concentration 1 uM, replicate 1
[2] = 12 h, 1 µM, compound concentration 1 uM, replicate 2
[3] = 12 h, 10 µM, compound concentration 10 uM, replicate 1
[4] = 12 h, 10 µM, compound concentration 10 uM, replicate 2
[5] = 24 h, 1 µM, compound concentration 1 uM, replicate 1
[6] = 24 h, 1 µM, compound concentration 1 uM, replicate 2
[7] = 24 h, 10 µM, compound concentration 10 uM, replicate 1
[8] = 24 h, 10 µM, compound concentration 10 uM, replicate 2
[9] = 48 h, 1 µM, compound concentration 1 uM, replicate 1
[10] = 48 h, 1 µM, compound concentration 1 uM, replicate 2
[11] = 48 h, 10 µM, compound concentration 10 uM, replicate 1
[12] = 48 h, 10 µM, compound concentration 10 uM, replicate 2

**Q.** Which “Population Apoptotic (%)” value [1] does the source give for `CC(=O)Nc1cccc2c1c(Sc1ccc(Cl)cc1)c(C)n2CC(=O)O` [AZD1981] here?
**A.** 27%

**Q.** And the “Population Fragmented Nuclei (%)” value [1]?
**A.** 18%

**Q.** And the “Population Healthy Nuclei (%)” value [1]?
**A.** 61%

**Q.** What about the “Population Hoechst High Intensity Objects (%)” value [1] of the same compound?
**A.** 1%

**Q.** What about the “Population Membrane Permeable-Phenotype (%)” value [1] of the same compound?
**A.** 2%

**Q.** What about the “Population Mitochondria Different-Phenotype (%)” value [1] of the same compound?
**A.** 9%

**Q.** And the “Population Mitotic Cells (%)” value [1]?
**A.** 72%

**Q.** What about the “Population Normal (%)” value [1] of the same compound?
**A.** 98%

**Q.** What about the “Population Pyknosed Nuclei (%)” value [1] of the same compound?
**A.** 19%

**Q.** What about the “Population Tubulin-Different-Phenotype (%)” value [1] of the same compound?
**A.** 33%

**Q.** And the “Total Cell Count” value [1]?
**A.** 173

**Q.** What about the “Population Apoptotic (%)” value [2] of the same compound?
**A.** 37%

**Q.** And the “Population Fragmented Nuclei (%)” value [2]?
**A.** 31%

**Q.** And the “Population Healthy Nuclei (%)” value [2]?
**A.** 47%

**Q.** What about the “Population Hoechst High Intensity Objects (%)” value [2] of the same compound?
**A.** 3%

**Q.** What about the “Population Membrane Permeable-Phenotype (%)” value [2] of the same compound?
**A.** 14%

**Q.** And the “Population Mitochondria Different-Phenotype (%)” value [2]?
**A.** 7%

**Q.** What about the “Population Mitotic Cells (%)” value [2] of the same compound?
**A.** 62%

**Q.** What about the “Population Normal (%)” value [2] of the same compound?
**A.** 96%

**Q.** And the “Population Pyknosed Nuclei (%)” value [2]?
**A.** 21%

**Q.** And the “Population Tubulin-Different-Phenotype (%)” value [2]?
**A.** 55%

**Q.** And the “Total Cell Count” value [2]?
**A.** 118

**Q.** And the “Population Apoptotic (%)” value [3]?
**A.** 40%

**Q.** And the “Population Fragmented Nuclei (%)” value [3]?
**A.** 16%

**Q.** What about the “Population Healthy Nuclei (%)” value [3] of the same compound?
**A.** 64%

**Q.** What about the “Population Hoechst High Intensity Objects (%)” value [3] of the same compound?
**A.** 3%

**Q.** And the “Population Membrane Permeable-Phenotype (%)” value [3]?
**A.** 2%

**Q.** And the “Population Mitochondria Different-Phenotype (%)” value [3]?
**A.** 3%

**Q.** What about the “Population Mitotic Cells (%)” value [3] of the same compound?
**A.** 60%

**Q.** And the “Population Normal (%)” value [3]?
**A.** 96%

**Q.** What about the “Population Pyknosed Nuclei (%)” value [3] of the same compound?
**A.** 19%

**Q.** And the “Population Tubulin-Different-Phenotype (%)” value [3]?
**A.** 24%

**Q.** What about the “Total Cell Count” value [3] of the same compound?
**A.** 133

**Q.** What about the “Population Apoptotic (%)” value [4] of the same compound?
**A.** 33%

**Q.** And the “Population Fragmented Nuclei (%)” value [4]?
**A.** 35%

**Q.** And the “Population Healthy Nuclei (%)” value [4]?
**A.** 42%

**Q.** And the “Population Hoechst High Intensity Objects (%)” value [4]?
**A.** 4%

**Q.** And the “Population Membrane Permeable-Phenotype (%)” value [4]?
**A.** 8%

**Q.** What about the “Population Mitochondria Different-Phenotype (%)” value [4] of the same compound?
**A.** 0%

**Q.** What about the “Population Mitotic Cells (%)” value [4] of the same compound?
**A.** 66%

**Q.** And the “Population Normal (%)” value [4]?
**A.** 95%

**Q.** What about the “Population Pyknosed Nuclei (%)” value [4] of the same compound?
**A.** 22%

**Q.** What about the “Population Tubulin-Different-Phenotype (%)” value [4] of the same compound?
**A.** 35%

**Q.** What about the “Total Cell Count” value [4] of the same compound?
**A.** 112

**Q.** And the “Population Apoptotic (%)” value [5]?
**A.** 53%

**Q.** And the “Population Fragmented Nuclei (%)” value [5]?
**A.** 19%

**Q.** What about the “Population Healthy Nuclei (%)” value [5] of the same compound?
**A.** 63%

**Q.** And the “Population Hoechst High Intensity Objects (%)” value [5]?
**A.** 6%

**Q.** And the “Population Membrane Permeable-Phenotype (%)” value [5]?
**A.** 2%

**Q.** What about the “Population Mitochondria Different-Phenotype (%)” value [5] of the same compound?
**A.** 2%

**Q.** What about the “Population Mitotic Cells (%)” value [5] of the same compound?
**A.** 46%

**Q.** What about the “Population Normal (%)” value [5] of the same compound?
**A.** 93%

**Q.** What about the “Population Pyknosed Nuclei (%)” value [5] of the same compound?
**A.** 16%

**Q.** And the “Population Tubulin-Different-Phenotype (%)” value [5]?
**A.** 28%

**Q.** And the “Total Cell Count” value [5]?
**A.** 168

**Q.** And the “Population Apoptotic (%)” value [6]?
**A.** 36%

**Q.** And the “Population Fragmented Nuclei (%)” value [6]?
**A.** 30%

**Q.** What about the “Population Healthy Nuclei (%)” value [6] of the same compound?
**A.** 53%

**Q.** And the “Population Hoechst High Intensity Objects (%)” value [6]?
**A.** 3%

**Q.** What about the “Population Membrane Permeable-Phenotype (%)” value [6] of the same compound?
**A.** 7%

**Q.** And the “Population Mitochondria Different-Phenotype (%)” value [6]?
**A.** 7%

**Q.** And the “Population Mitotic Cells (%)” value [6]?
**A.** 63%

**Q.** What about the “Population Normal (%)” value [6] of the same compound?
**A.** 96%

**Q.** And the “Population Pyknosed Nuclei (%)” value [6]?
**A.** 15%

**Q.** And the “Population Tubulin-Different-Phenotype (%)” value [6]?
**A.** 53%

**Q.** And the “Total Cell Count” value [6]?
**A.** 128

**Q.** What about the “Population Apoptotic (%)” value [7] of the same compound?
**A.** 41%

**Q.** What about the “Population Fragmented Nuclei (%)” value [7] of the same compound?
**A.** 13%

**Q.** And the “Population Healthy Nuclei (%)” value [7]?
**A.** 68%

**Q.** What about the “Population Hoechst High Intensity Objects (%)” value [7] of the same compound?
**A.** 4%

**Q.** What about the “Population Membrane Permeable-Phenotype (%)” value [7] of the same compound?
**A.** 2%

**Q.** What about the “Population Mitochondria Different-Phenotype (%)” value [7] of the same compound?
**A.** 5%

**Q.** What about the “Population Mitotic Cells (%)” value [7] of the same compound?
**A.** 58%

**Q.** And the “Population Normal (%)” value [7]?
**A.** 95%

**Q.** And the “Population Pyknosed Nuclei (%)” value [7]?
**A.** 18%

**Q.** And the “Population Tubulin-Different-Phenotype (%)” value [7]?
**A.** 17%

**Q.** And the “Total Cell Count” value [7]?
**A.** 135

**Q.** What about the “Population Apoptotic (%)” value [8] of the same compound?
**A.** 55%

**Q.** What about the “Population Fragmented Nuclei (%)” value [8] of the same compound?
**A.** 36%

**Q.** And the “Population Healthy Nuclei (%)” value [8]?
**A.** 43%

**Q.** And the “Population Hoechst High Intensity Objects (%)” value [8]?
**A.** 6%

**Q.** And the “Population Membrane Permeable-Phenotype (%)” value [8]?
**A.** 14%

**Q.** What about the “Population Mitochondria Different-Phenotype (%)” value [8] of the same compound?
**A.** 0%

**Q.** What about the “Population Mitotic Cells (%)” value [8] of the same compound?
**A.** 45%

**Q.** What about the “Population Normal (%)” value [8] of the same compound?
**A.** 93%

**Q.** And the “Population Pyknosed Nuclei (%)” value [8]?
**A.** 20%

**Q.** And the “Population Tubulin-Different-Phenotype (%)” value [8]?
**A.** 40%

**Q.** What about the “Total Cell Count” value [8] of the same compound?
**A.** 104

**Q.** What about the “Population Apoptotic (%)” value [9] of the same compound?
**A.** 54%

**Q.** What about the “Population Fragmented Nuclei (%)” value [9] of the same compound?
**A.** 23%

**Q.** What about the “Population Healthy Nuclei (%)” value [9] of the same compound?
**A.** 61%

**Q.** What about the “Population Hoechst High Intensity Objects (%)” value [9] of the same compound?
**A.** 6%

**Q.** And the “Population Membrane Permeable-Phenotype (%)” value [9]?
**A.** 1%

**Q.** And the “Population Mitochondria Different-Phenotype (%)” value [9]?
**A.** 6%

**Q.** And the “Population Mitotic Cells (%)” value [9]?
**A.** 45%

**Q.** What about the “Population Normal (%)” value [9] of the same compound?
**A.** 93%

**Q.** And the “Population Pyknosed Nuclei (%)” value [9]?
**A.** 15%

**Q.** And the “Population Tubulin-Different-Phenotype (%)” value [9]?
**A.** 33%

**Q.** What about the “Total Cell Count” value [9] of the same compound?
**A.** 171

**Q.** And the “Population Apoptotic (%)” value [10]?
**A.** 57%

**Q.** What about the “Population Fragmented Nuclei (%)” value [10] of the same compound?
**A.** 34%

**Q.** And the “Population Healthy Nuclei (%)” value [10]?
**A.** 54%

**Q.** And the “Population Hoechst High Intensity Objects (%)” value [10]?
**A.** 3%

**Q.** What about the “Population Membrane Permeable-Phenotype (%)” value [10] of the same compound?
**A.** 8%

**Q.** And the “Population Mitochondria Different-Phenotype (%)” value [10]?
**A.** 2%

**Q.** What about the “Population Mitotic Cells (%)” value [10] of the same compound?
**A.** 42%

**Q.** And the “Population Normal (%)” value [10]?
**A.** 96%

**Q.** And the “Population Pyknosed Nuclei (%)” value [10]?
**A.** 11%

**Q.** And the “Population Tubulin-Different-Phenotype (%)” value [10]?
**A.** 52%

**Q.** And the “Total Cell Count” value [10]?
**A.** 129

**Q.** And the “Population Apoptotic (%)” value [11]?
**A.** 64%

**Q.** What about the “Population Fragmented Nuclei (%)” value [11] of the same compound?
**A.** 21%

**Q.** What about the “Population Healthy Nuclei (%)” value [11] of the same compound?
**A.** 64%

**Q.** What about the “Population Hoechst High Intensity Objects (%)” value [11] of the same compound?
**A.** 4%

**Q.** And the “Population Membrane Permeable-Phenotype (%)” value [11]?
**A.** 0%

**Q.** What about the “Population Mitochondria Different-Phenotype (%)” value [11] of the same compound?
**A.** 2%

**Q.** What about the “Population Mitotic Cells (%)” value [11] of the same compound?
**A.** 35%

**Q.** What about the “Population Normal (%)” value [11] of the same compound?
**A.** 95%

**Q.** What about the “Population Pyknosed Nuclei (%)” value [11] of the same compound?
**A.** 13%

**Q.** What about the “Population Tubulin-Different-Phenotype (%)” value [11] of the same compound?
**A.** 25%

**Q.** And the “Total Cell Count” value [11]?
**A.** 134

**Q.** And the “Population Apoptotic (%)” value [12]?
**A.** 40%

**Q.** And the “Population Fragmented Nuclei (%)” value [12]?
**A.** 43%

**Q.** And the “Population Healthy Nuclei (%)” value [12]?
**A.** 42%

**Q.** What about the “Population Membrane Permeable-Phenotype (%)” value [12] of the same compound?
**A.** 11%

**Q.** What about the “Population Mitochondria Different-Phenotype (%)” value [12] of the same compound?
**A.** 0%

**Q.** And the “Population Mitotic Cells (%)” value [12]?
**A.** 60%

**Q.** What about the “Population Pyknosed Nuclei (%)” value [12] of the same compound?
**A.** 15%

**Q.** What about the “Population Tubulin-Different-Phenotype (%)” value [12] of the same compound?
**A.** 54%

**Q.** And the “Total Cell Count” value [12]?
**A.** 105
